Measurements published in ChEMBL document CHEMBL5724801, “EUbOPEN Chemogenomics Library - Multiplex” (2024).
“And” between values parts separate entries of the source, which are not always exact repeats. Equal values may be shown once.

Tested on: HEK-293T
Experiment: Multiplex assay against HEK293T
Assay type: toxicity, cell-based
Details: human
Summary of the method: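 Imaging took place on a CQ1 microscope at 37°C and 5% CO2 once compound had been added to live cells stained at seeding with Hoechst33342, BioTracker Green Microtubule Cytoskeleton Dye, MitoTracker Red and Annexin V Alexa Fluor 680. CellPathfinder machine-learning gating classed cells as Hoechst high-intensity objects or normal cells, classed normal cells as having healthy, pyknosed or fragmented nuclei, and classed pyknosed cells as mitotic or apoptotic. Tubulin, mitochondrial-mass and membrane-permeability phenotypes are per cents of the healthy-nucleus cells.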

[1] = 12 h, 1 µM, compound concentration 1 uM
[2] = 12 h, 10 µM, compound concentration 10 uM
[3] = 24 h, 1 µM, compound concentration 1 uM
[4] = 24 h, 10 µM, compound concentration 10 uM
[5] = 48 h, 1 µM, compound concentration 1 uM
[6] = 48 h, 10 µM, compound concentration 10 uM

CN(C)CCCn1cc(C2=C(c3c[nH]c4ccccc34)C(=O)NC2=O)c2ccccc21 [GF-109203]
Population Apoptotic (%) [1]: 9.36% and 6.29% | Population Fragmented Nuclei (%) [1]: 1.17% and 4.02% | Population Hoechst High Intensity Objects (%) [1]: 0.58% and 0% | Population Membrane Permeable-Phenotype (%) [1]: 0% and 4.17% | Population Mitochondria Different-Phenotype (%) [1]: 26.35% and 29.17% | Population Mitotic Cells (%) [1]: 90.64% and 93.71% | Population Normal (%) [1]: 99.42% and 100% | Population Pyknosed Nuclei (%) [1]: 50% and 82.18% | Total Cell Count [1]: 344 and 174 | Population Apoptotic (%) [2]: 11.11% and 17.19% | Population Fragmented Nuclei (%) [2]: 4.81% and 3.4% | Population Hoechst High Intensity Objects (%) [2]: 0.32% and 0% | Population Membrane Permeable-Phenotype (%) [2]: 0% and 7.14% | Population Mitotic Cells (%) [2]: 88.89% and 82.81% | Population Normal (%) [2]: 99.68% and 100% | Population Pyknosed Nuclei (%) [2]: 57.69% and 87.07% | Population Tubulin-Different-Phenotype (%) [2]: 52.99% and 57.14% | Total Cell Count [2]: 313 and 147 | Population Apoptotic (%) [3]: 15.57% and 18.97% | Population Fragmented Nuclei (%) [3]: 1.6% and 5.42% | Population Healthy Nuclei (%) [3]: 73.95% and 24.7% | Population Hoechst High Intensity Objects (%) [3]: 0% | Population Membrane Permeable-Phenotype (%) [3]: 1.36% and 4.88% | Population Mitochondria Different-Phenotype (%) [3]: 10.84% and 17.07% | Population Mitotic Cells (%) [3]: 84.43% and 81.03% | Population Normal (%) [3]: 100% | Population Pyknosed Nuclei (%) [3]: 24.45% and 69.88% | Population Tubulin-Different-Phenotype (%) [3]: 17.62% and 12.2% | Population Apoptotic (%) [4]: 27.17% and 24.46% | Population Fragmented Nuclei (%) [4]: 2.62% and 2.48% | Population Hoechst High Intensity Objects (%) [4]: 0% | Population Membrane Permeable-Phenotype (%) [4]: 0% | Population Mitochondria Different-Phenotype (%) [4]: 40.74% and 16.67% | Population Mitotic Cells (%) [4]: 72.83% and 75.54% | Population Normal (%) [4]: 100% | Population Pyknosed Nuclei (%) [4]: 50.29% and 86.34% | Population Tubulin-Different-Phenotype (%) [4]: 84.57% and 50% | Total Cell Count [4]: 344 and 161 | Population Apoptotic (%) [5]: 10.45% and 22.58% | Population Fragmented Nuclei (%) [5]: 0.57% and 1.08% | Population Healthy Nuclei (%) [5]: 84.04% and 48.92% | Population Hoechst High Intensity Objects (%) [5]: 0% | Population Membrane Permeable-Phenotype (%) [5]: 3.01% and 1.1% | Population Mitochondria Different-Phenotype (%) [5]: 32.1% and 38.46% | Population Mitotic Cells (%) [5]: 89.55% and 77.42% | Population Normal (%) [5]: 100% | Population Apoptotic (%) [6]: 45.68% and 29.41% | Population Fragmented Nuclei (%) [6]: 1.92% and 2.34% | Population Healthy Nuclei (%) [6]: 46.15% and 18.13% | Population Hoechst High Intensity Objects (%) [6]: 0% and 0.58% | Population Membrane Permeable-Phenotype (%) [6]: 1.39% and 9.68% | Population Mitochondria Different-Phenotype (%) [6]: 87.5% and 58.06% | Population Mitotic Cells (%) [6]: 54.32% and 70.59% | Population Normal (%) [6]: 100% and 99.42% | Population Pyknosed Nuclei (%) [6]: 51.92% and 79.53% | Total Cell Count [6]: 312 and 172
